Data reported in ChEMBL document CHEMBL1156228 (2010).
Where “and” joins values, the source holds several entries; their conditions need not be identical. Equal entries are not always repeated.

Experiments:
[1] = Antioxidant activity assessed as superoxide radical-scavenging activity at 100 uM by EPR spectroscopy; type: functional
Method in brief: (§1)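 Superoxide generated by xanthine (0.2 mM) plus xanthine oxidase (0.02 U/ml) in PBS pH 7.4 containing DEPMPO spin trap (1 mM) and DTPA (0.1 mM), with or without derivative. The DEPMPO-OOH adduct was measured by EPR and double-integrated. Signal is expressed as percent of the level without derivative.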

[2] = Antioxidant activity assessed as superoxide radical-scavenging activity at 1 mM by EPR spectroscopy; type: functional; method in brief: as §1
[3] = Antioxidant activity assessed as peroxyl radical-scavenging activity at 1 mM by EPR spectroscopy; type: functional
Method in brief: (§2)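 Alkylperoxyl radicals generated by thermolysis of 2,2-azobis-2-amidinopropane dihydrochloride (25 mM) in aerobic PBS at 37°C. EPR run in PBS pH 7.4 with DEPMPO (1 mM) and DTPA (0.1 mM), with or without derivative. The DEPMPO-OOR adduct was quantified by double integration and expressed as percent of the untreated level.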

[4] = Antioxidant activity assessed as peroxyl radical-scavenging activity at 100 uM by EPR spectroscopy; type: functional; method in brief: as §2
CHO = test: Antioxidant activity in CHO cells assessed as protection from H2O2-induced toxicity at 50 uM pretreated for 2 hrs before H2O2 challenge measured after 1 hr by MTT assay; type: functional, Cricetulus griseus
Method in brief: (§3)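 Cells grown to 80% confluence at 37°C in 5% CO2, trypsinized and seeded at about 7,000 cells/well. After 24–48 h they were exposed to derivative for 2 h, then to H2O2 at 1 mM for 1 h. Viability was read by MTT-to-formazan conversion, with at least 6 repeats.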

[5] = Antioxidant activity in HSMC assessed as protection from H2O2-induced toxicity at 50 uM pretreated for 2 hrs before H2O2 challenge measured after 1 hr by MTT assay; type: functional, Homo sapiens; method in brief: as §3

SMILES | Activity [1] | Activity [2] | Activity [3] | Activity [4] | Activity (CHO) | Activity [5]
COc1ccc(CCN(C)CCCC(CNC(=O)C2=C(C)C(C)(C)N(O)C2(C)C)(c2ccc(OC)c(OC)c2)C(C)C)cc1OC (centres undefined) | 78.2% | 100% | 100% | 100% | 60% | 39.7%
COc1ccc(CCN(C)CCCC(CNC(=O)C2=CC(C)(C)NC2(C)C)(c2ccc(OC)c(OC)c2)C(C)C)cc1OC (centres undefined) | – | 34.9% | 84.1% | – | 53.5% | 53.7%
COc1ccc(CCN(C)CCCC(CNC(=O)C2=C(c3ccccc3)C(C)(C)N(O)C2(C)C)(c2ccc(OC)c(OC)c2)C(C)C)cc1OC (centres undefined) | 79.3% | 100% | 100% | 86.1% | 68.3% | 47.5%
COc1ccc(CCN(C)CCCC(CNCC2=CC(C)(C)NC2(C)C)(c2ccc(OC)c(OC)c2)C(C)C)cc1OC (centres undefined) | 73.8% | 100% | 100% | 89.8% | 71.2% | 39.1%
COc1ccc(CCN(C)CCCC(CNC(=O)C2CC(C)(C)N(O)C(C)(C)C2)(c2ccc(OC)c(OC)c2)C(C)C)cc1OC (centres undefined) | 76.5% | 100% | 90.1% | – | 50.3% | 40.2%
COc1ccc(CCN(C)CCC[C@@](CNC(=O)C2=CC(C)(C)N(O)C(C)(C)C2)(c2ccc(OC)c(OC)c2)C(C)C)cc1OC | 66.5% | 100% | 100% | 91.4% | 46.1% | 33.1%
COc1ccc(CCN(C)CCCC(CNC(=O)C2=CC(C)(C)N(C)C2(C)C)(c2ccc(OC)c(OC)c2)C(C)C)cc1OC (centres undefined) | – | 60.7% | 89.8% | – | 55.5% | 48.7%
COc1ccc(CCN(C)CCCC(CNC(=O)C2CC(C)(C)N(O)C2(C)C)(c2ccc(OC)c(OC)c2)C(C)C)cc1OC (centres undefined) | 84.2% | 100% | 100% | 98% | 62.1% | 40.2%
COc1ccc(CCN(C)CCCC(CNC(=O)CC2(C)CCC(C)(C)N2O)(c2ccc(OC)c(OC)c2)C(C)C)cc1OC (centres undefined) | 70.7% and 78.1% | 100% | 100% | 89.2% | 54% | 44%
COc1ccc(CCN(C)CCCC(CNC(=O)C2=CC(C)(C)N(O)C2(C)C)(c2ccc(OC)c(OC)c2)C(C)C)cc1OC (centres undefined) | – | 55.2% | 14.9% | – | 48.9% | 59.1%
COc1ccc(CCN(C)CCCC(CNCC2=CC(C)(C)N(O)C2(C)C)(c2ccc(OC)c(OC)c2)C(C)C)cc1OC (centres undefined) | 88.5% | 100% | 100% | 92.9% | 63.6% | 43.3%
